This is an account of results in ChEMBL document CHEMBL1121685, “Development of new mitomycin C and porfiromycin analogues” (J Med Chem, 1981).

Structures are written as SMILES.

Series [1] has as its system Mus musculus. Nature of the series: Effect of compound on total white blood cell count in BDG1 male mice, after intraperitoneal administration at a dose of 12.8 mg/kg on day 3 (highest dose was twice the optimal dose). It is filed as functional. The procedure, abridged:
(§1)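 BDG₁ male mice received a single ip dose on day 0. The dose series topped out at the LD₅₀ level, or at twice the optimal dose for some agents. Total white blood cell count was taken on days 3, 5 and 7 and expressed as % change from untreated controls. Significance was set at p ≤ 0.05 or p ≤ 0.01.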

For series [2], the system named is Mus musculus. Briefly: Effect of compound on total white blood cell count in BDG1 male mice, after intraperitoneal administration at a dose of 12.8 mg/kg on day 5 (highest dose was twice the optimal dose). Format: functional. The procedure, abridged: as §1
Series [3] deals with Mus musculus. Briefly: Effect of compound on total white blood cell count in BDG1 male mice, after intraperitoneal administration at a dose of 12.8 mg/kg on day 7 (highest dose was twice the optimal dose). It is filed as functional.
For series [4], the system named is Mus musculus. Briefly: Effect of compound on total white blood cell count in BDG1 male mice, after intraperitoneal administration at a dose of 6.4 mg/kg on day 5. It is filed as functional. The procedure, abridged:
(§2)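 Single ip dose given on day 0 to BDG₁ male mice. Total white blood cell count measured on days 3, 5 and 7, expressed as % change from control. Highest dose was at the LD₅₀, or at twice the optimal dose where so footnoted. Significance reported at p ≤ 0.05 and p ≤ 0.01. D marks death of one or more mice.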

Series [5] deals with Mus musculus. Nature of the series: Effect of compound on total white blood cell count in BDG1 male mice, after intraperitoneal administration at a dose of 6.4 mg/kg on day 3. Format: functional. Put shortly:
as §2

Series [6] relates to Mus musculus. Nature of the series: Effect of compound on total white blood cell count in BDG1 male mice, after intraperitoneal administration at a dose of 6.4 mg/kg on day 7. Format: functional. Put shortly: as §2
Series [7] concerns Mus musculus. Briefly: Minimum effective dose that show activity against P-388 murine leukemia cells in CDF1 female mice, after intraperitoneal administration (optimal dose is 6.4 mg/kg). It is filed as functional. The conditions noted are these: P388, ip, read-out: MED. The procedure, abridged:
(§3)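 10⁶ P-388 ascites cells implanted ip in CDF₁ female mice. Six mice per dose, 10 saline-injected controls, and a concurrent mitomycin C reference group. %T/C = median survival time of treated/control × 100. MED is the lowest dose giving %T/C > 125. Therapeutic ratio = optimal dose/MED.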

In series [8] the test system is Mus musculus. Nature of the series: Antitumor activity against P-388 murine leukemia cells in CDF1 female mice after intraperitoneal administration at the specified optimal dose of 6.4 mg/kg. It is filed as functional.
The nature of series [9]: Therapeutic ratio is expressed as ratio of optimal dose and minimum effective dose. It is filed as ADME. The settings on record: mouse; read-out: TR. Put shortly: as §3
Series [10] deals with Mus musculus. Nature of the series: Antitumor activity against P-388 murine leukemia cells in CDF1 female mice after intraperitoneal administration at the specified optimal dose of 51.2 mg/kg. Format: functional.

As usually defined, the T/C is the ratio of treated to control. Regarding `C=CCNC1=C(C)C(=O)C2=C(C1=O)[C@H](COC(N)=O)C1(OC)[C@@H]3N[C@@H]3CN21` (stereo partly specified), the Change in series [1] was -33%; in series [2] it was -42%; in [3], 6%; in series [4], -37%; in [5] it was -35%; in series [6], -0.6%. The minimal effective dose in [7] was 3.2 mg/kg. Also, the T/C in [8] was 150%. The selectivity ratio in [9] turned out to be 2.

In turn, `COC12[C@@H](COC(N)=O)C3=C(C(=O)C(C)=C(NCCCl)C3=O)N1C[C@@H]1[C@H]2N1C` (stereo partly specified) registered a T/C in [10] of 205%. In series [9], the selectivity ratio was found to be 8.
